ChEMBL document CHEMBL3286225, “Novel carboline derivatives as potent antifungal lead compounds: design, synthesis, and biological evaluation” (ACS Med Chem Lett, 2014)
≈ marks a conversion by molar mass, not a printed value. Calls of active or inactive are those of the source. No cut-off for these calls is given here.

Assays:
[1] = system: Candida parapsilosis; assay: Antifungal activity against Candida parapsilosis ATCC 22019 after 24 hrs by serial dilution method; assay type: functional; conditions: Lodderomyces parapsilosis, ATCC 22019, 24 h
[2] = system: Candida albicans; assay: Inhibition of biofilm formation of fluconazole-sensitive Candida albicans SC5314 at 64 ug/ml after 48 hrs by XTT assay relative to control; assay type: functional
In short: (§1)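 Biofilm formation by C. albicans SC5314 or 103 in presence of 2–64 μg/mL drug (fluconazole 64 μg/mL reference); quantified by XTT reduction as % of blank control; mean ± standard deviation of three independent experiments, ANOVA and Student t test.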

[3] = system: Candida albicans; assay: Antifungal activity against fluconazole-sensitive Candida albicans SC5314 after 24 hrs by serial dilution method; assay type: functional; conditions: SC5314, 24 h
[4] = system: Candida albicans; assay: Antifungal activity against fluconazole-sensitive Candida albicans SC5314 assessed as change in sterol composition at 8 ug/ml after 24 hrs by GC-MS analysis (reference value: 8.5%); assay type: functional
In short: (§2)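 C. albicans SC5314 exposed to 8 μg/mL for 24 h, sterols analysed by GC-MS with cholesterol internal standard; each sterol expressed as % of total sterol fraction versus no-drug control; average of three independent experiments.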

[5] = system: Aspergillus fumigatus; assay: Antifungal activity against Aspergillus fumigatus 07544 after 7 days by serial dilution method; assay type: functional; conditions: Aspergillus fumigatus, 07544, 168 h
[6] = system: Nannizzia gypsea; assay: Antifungal activity against Microsporum gypseum Cmccfmza after 7 days by serial dilution method; assay type: functional; conditions: 168 h
[7] = system: Candida tropicalis; assay: Antifungal activity against Candida tropicalis after 7 days by serial dilution method; assay type: functional; conditions: 168 h
[8] = system: Candida albicans; assay: Antifungal activity against fluconazole-resistant Candida albicans 07109 after 24 hrs by serial dilution method; assay type: functional; conditions: Candida albicans, 07109, 24 h
[9] = system: Candida albicans; assay: Antifungal activity against fluconazole-sensitive Candida albicans SC5314 assessed as abnormal cell shape at 8 ug/ml after 8 hrs by TEM analysis; assay type: functional, organism-based
In short: (§3)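 Transmission electron microscopy of C. albicans SC5314 cells exposed to 8 μg/mL drug for 8 h; untreated cells as reference; cell wall, membrane, cytoplasm and vacuole morphology inspected.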

[10] = system: Pichia kudriavzevii; assay: Antifungal activity against Candida krusei 0710397 after 7 days by serial dilution method; assay type: functional; conditions: Pichia kudriavzevii, 0710397, 168 h
[11] = system: Candida albicans; assay: Antifungal activity against fluconazole-sensitive Candida albicans SC5314 assessed as change in obtusifoliol composition at 8 ug/ml after 24 hrs by GC-MS analysis relative to control; assay type: functional; in short: as §2
[12] = system: Cryptococcus neoformans; assay: Antifungal activity against Cryptococcus neoformans 32609 after 72 hrs by serial dilution method; assay type: functional; conditions: Cryptococcus neoformans, 32609, 72 h
[13] = system: Candida albicans; assay: Fungicidal activity against fluconazole-sensitive Candida albicans SC5314 at 32 ug/ml after 12 to 48 hrs; assay type: functional, organism-based
In short: (§4)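 Time-kill: C. albicans (SC5314 or 103) inoculated at 10^5 CFU/mL, untreated or with drug (2–32 μg/mL; fluconazole 32 μg/mL reference); CFU/mL counted after 0, 12, 24 and 48 h.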

[14] = system: Candida albicans; assay: Antifungal activity against fluconazole-resistant Candida albicans 103 after 24 hrs by serial dilution method; assay type: functional; conditions: Candida albicans, 103, 24 h
[15] = system: Candida albicans; assay: Antifungal activity against fluconazole-resistant Candida albicans 100 after 24 hrs by serial dilution method; assay type: functional; conditions: Candida albicans, 100, 24 h
[16] = system: Candida albicans; assay: Antifungal activity against fluconazole-sensitive Candida albicans SC5314 assessed as change in ergosterol composition at 8 ug/ml after 24 hrs by GC-MS analysis (reference value: 90%); assay type: functional; in short: as §2
[17] = system: Candida albicans; assay: Antifungal activity against fluconazole-resistant Candida albicans 805 after 24 hrs by serial dilution method; assay type: functional; conditions: Candida albicans, 805, 24 h
[18] = system: Candida albicans; assay: Inhibition of hyphal growth of fluconazole-sensitive Candida albicans SC5314 at 8 ug/ml after 16 hrs by light microscopic analysis; assay type: functional, organism-based
In short: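 C. albicans SC5314 incubated in RPMI 1640 liquid medium at 37 °C for 16 h with or without drug (2–8 μg/mL); hyphal, pseudohyphal or yeast morphology scored microscopically against blank control.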

[19] = system: Nakaseomyces glabratus; assay: Antifungal activity against Candida glabrata 537 after 24 hrs by serial dilution method; assay type: functional; conditions: Nakaseomyces glabratus, 537, 24 h
[20] = system: Candida albicans; assay: Fungicidal activity against fluconazole-sensitive Candida albicans SC5314 assessed as reduction in fungi density after 24 hrs; assay type: functional, organism-based; in short: as §4
[21] = system: Trichophyton rubrum; assay: Antifungal activity against Trichophyton rubrum Cmccftla after 7 days by serial dilution method; assay type: functional; conditions: 168 h
[22] = system: Candida albicans; assay: Inhibition of biofilm formation of fluconazole-resistant Candida albicans 103 at 64 ug/ml after 48 hrs by XTT assay; assay type: functional, organism-based; in short: as §1
[23] = system: Candida albicans; assay: Antifungal activity against fluconazole-sensitive Candida albicans SC5314 assessed as change in lanosterol composition at 8 ug/ml after 24 hrs by GC-MS analysis (reference value: 1.5%); assay type: functional; in short: as §2
[24] = system: Candida albicans; assay: Antifungal activity against fluconazole-sensitive Candida albicans SC5314 assessed as cell membrane damage at 8 ug/ml after 8 hrs by TEM analysis; assay type: functional, organism-based; in short: as §3
[25] = system: Candida albicans; assay: Antifungal activity against fluconazole-sensitive Candida albicans SC5314 assessed as change in eburicol composition at 8 ug/ml after 24 hrs by GC-MS analysis relative to control; assay type: functional; in short: as §2

OC(Cn1cncn1)(Cn1cncn1)c1ccc(F)cc1F [FLUCONAZOLE]
MIC80 [1]: 2 µg/mL (≈ 6.53 µM)
inhibition [2]: inactive
MIC80 [3]: 0.5 µg/mL (≈ 1.63 µM)
Activity [4]: 4.8%
MIC80 [5]: > 64 µg/mL
MIC80 [6]: 1 µg/mL (≈ 3.27 µM)
MIC80 [7]: 1 µg/mL (≈ 3.27 µM)
MIC80 [8]: > 1020 µg/mL
Activity [9]: Active
MIC80 [10]: 4 µg/mL (≈ 13.1 µM)
Activity [11]: 6.5%
MIC80 [12]: 2 µg/mL (≈ 6.53 µM)
Activity [13]: Active
MIC80 [14]: 4 µg/mL (≈ 13.1 µM)
MIC80 [15]: > 1020 µg/mL
Activity [16]: 0.6%
MIC80 [17]: > 1020 µg/mL
growth inhibition (GI) [18]: inactive
MIC80 [19]: 0.5 µg/mL (≈ 1.63 µM)
Activity [20]: inactive
MIC80 [21]: 4 µg/mL (≈ 13.1 µM)
inhibition [22]: inactive
Activity [23]: 5.9%
Activity [24]: Active
Activity [25]: 82.2%

Cc1ccc2c(c1)[C@@H]1CN(C)CC[C@@H]1N2C(=O)c1ccc2ccccc2c1
MIC80 [1]: 16 µg/mL (≈ 44.9 µM)
MIC80 [3]: 32 µg/mL (≈ 89.8 µM)
MIC80 [5]: > 64 µg/mL
MIC80 [6]: 32 µg/mL (≈ 89.8 µM)
MIC80 [12]: 8 µg/mL (≈ 22.4 µM)
Activity [13]: Active
MIC80 [19]: > 64 µg/mL
MIC80 [21]: 16 µg/mL (≈ 44.9 µM)
